Data from paper PMC8640995 (ACS Chemical Neuroscience, 2021).
Like-named read-outs stand apart in the source and are kept apart here.

Columns and labels:
[1] = assay type: in vivo, Wistar rats; details: for area under the curve, brain time–activity curve: 60 min scan; for area under the curve, brain time–activity curve / SUVmax brain: n = 2
P2Y12R [2] = molecular target: T1, P2Y12R (Rattus norvegicus, UniProt Q9EPX4); experiment: in vitro autoradiography on rat brain sections using [18F]3; assay type: binding
T1 sequence (Q9EPX4 whole entry): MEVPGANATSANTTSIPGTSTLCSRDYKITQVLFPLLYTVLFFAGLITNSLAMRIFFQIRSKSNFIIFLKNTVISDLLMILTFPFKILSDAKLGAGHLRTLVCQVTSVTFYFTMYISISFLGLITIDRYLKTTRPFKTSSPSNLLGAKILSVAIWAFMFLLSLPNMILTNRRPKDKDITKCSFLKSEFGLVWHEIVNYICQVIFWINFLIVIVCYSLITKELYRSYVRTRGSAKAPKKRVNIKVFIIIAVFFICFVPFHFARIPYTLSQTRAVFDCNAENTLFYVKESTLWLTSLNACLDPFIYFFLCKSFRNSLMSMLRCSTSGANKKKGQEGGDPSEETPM
In short: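 Flash-frozen rat brain sections (10 μm) were prewashed 15 min in 50 mM Tris-HCl pH 7.4 and air-dried. They were then incubated 30 min with 18F tracer (0.1 MBq·mL–1) in 50 mM Tris-HCl/3% BSA pH 7.4, with or without P2Y12R inhibitor at 1 μM. Sections were washed twice for 1 min in cold 5 mM Tris-HCl (4 °C), dipped in ice-cold water and dried, then exposed to a phosphor screen for 10 min. Whole-brain ROI binding was expressed as % of no-inhibitor binding; n = 3.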

P2Y12R [3] = molecular target: T1, P2Y12R; assay type: in vivo, Wistar rats
In short: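 Male Wistar rats (12–15 weeks, 250–350 g) under isoflurane anesthesia; n = 4 per group. Both groups received tariquidar 15 mg/kg iv. The blocking group also received unlabeled test compound 5 mg/kg together with the tariquidar. The 18F tracer (10–25 MBq) was given iv via tail vein, followed immediately by a dynamic PET scan. Whole-brain ROI time–activity curves were expressed as SUV, mean ± standard deviation.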

human P2Y12R = details: human P2Y12R-transfected HEK cells; cited from earlier work
[4] = previously reported biodistribution data, 5 and 15 min post-injection; cited from earlier work
[5] = previously determined using the same method; cited from earlier work
[6] = baseline, after the initial perfusion peak, iv
[7] = efflux transporter blocking with tariquidar

Structure (SMILES) | area under the curve, brain time–activity curve ([1]; baseline) | SUVmax brain [1, 6] | area under the curve, brain time–activity curve [1, 7] | Ki (human P2Y12R) [nM] | further results
CCCc1cc2c(N3CCn4c(nnc4C(F)(F)F)C3)nc(OCC[18F])nc2s1 [[^18F]3, 2-(2-[^18F]Fluoroethoxy)-6-propyl-4-(3-(trifluoromethyl)-5,6-dihydro-[1,2,4]triazolo[4,3-a]pyrazin-7(8H)-yl)thieno[2,3-d]pyrimidine] | 4.4 ± 0.1 | 0.2 | 27.6 ± 1.1 |  | SUVmax brain ([1]; efflux transporter blocking with tariquidar 15 mg/kg iv): 1.0; selective and specific binding (P2Y12R [2]): approximately 70%; area under the curve, whole brain time–activity curve (P2Y12R [3]; baseline: tariquidar + tracer, n = 4): 24.1 ± 0.5; area under the curve, whole brain time–activity curve (P2Y12R [3]; blocking: tariquidar + unlabeled 3 (5 mg/kg) and tracer, n = 4, p = 0.04): 20.6 ± 0.7
CCc1cc2c(N3CCN(C(=O)c4ccc(-c5ccccc5)cc4)CC3)nc(N3CCNC(=O)C3)nc2s1 [compound 2, 4-(4-(4-([1,1′-Biphenyl]-4-carbonyl)piperazin-1-yl)-6-ethylthieno[2,3-d]pyrimidin-2-yl)piperazin-2-one] |  |  |  | 9 | 
CCCc1cc2c(N3CCn4c(nnc4C(F)(F)F)C3)nc(OCCF)nc2s1 [compound 3, 2-(2-Fluoroethoxy)-6-propyl-4-(3-(trifluoromethyl)-5,6-dihydro-[1,2,4]triazolo[4,3-a]pyrazin-7(8H)-yl)thieno[2,3-d]pyrimidine] |  |  |  | 0.3 | efflux transporter substrate behavior ([1]; rats, tariquidar blocking of P-glycoprotein and breast cancer resistance protein): strong substrate for efflux transporters; blocking efficiency of [18F]3 binding (P2Y12R [2]; inhibitor co-incubated at 1 μM, n = 3): about 70%
CCOC(=O)c1cc(C#N)c(N2CC(N[11C](=O)NS(=O)(=O)c3ccc(Cl)s3)C2)nc1C [[^11C]1, Ethyl 6-(3-(3-((5-Chlorothiophen-2-yl)sulfonyl)[^11C]ureido)azetidin-1-yl)-5-cyano-2-methylnicotinate] | 3.8 ± 0.7 | 0.1 | 5.2 ± 0.2 |  | %ID/g in rat brain [4]: < 0.1 %ID/g; log D7.4 [5]: 1.93 ± 0.02
